Data taken from ChEMBL document CHEMBL2321864, “Rapid discovery of a novel series of Abl kinase inhibitors by application of an integrated microfluidic synthesis and screening platform” (J Med Chem, 2013).

Key:
[1] = Apparent permeability of the compound by PAMPA assay; assay type: ADME
Outline: (§1)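 In vitro ADME run by a contract lab: human microsomal stability and parallel artificial membrane permeability assay (PAMPA).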

[2] = target: Tyrosine-protein kinase ABL1 (Homo sapiens, UniProt P00519, Y253F); experiment: Inhibition of Abl1 kinase Y253F mutant (unknown origin)
Outline: (§2)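 Biochemical inhibition assays run by a contract screening service as a panel: ABL1 mutants H396P, M351T, Q252H, T315I and Y253F, plus P38α/MAPK14.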

[3] = target: Tyrosine-protein kinase ABL1 (Homo sapiens, UniProt P00519, H396P); experiment: Inhibition of Abl1 kinase H396P mutant (unknown origin); outline: as §2
[4] = target: Tyrosine-protein kinase ABL1 (Homo sapiens, UniProt P00519, M351T); experiment: Inhibition of Abl1 kinase M351T mutant (unknown origin); outline: as §2
[5] = target: Tyrosine-protein kinase ABL1 (Homo sapiens, UniProt P00519, Q252H); experiment: Inhibition of Abl1 kinase Q252H mutant (unknown origin); outline: as §2
[6] = target: Tyrosine-protein kinase ABL1 (Homo sapiens, UniProt P00519, T315I); experiment: Inhibition of Abl1 kinase T315I mutant (unknown origin); outline: as §2
[7] = target: T1, Tyrosine-protein kinase ABL1 (Homo sapiens, UniProt P00519); experiment: Inhibition of Abl1 kinase (unknown origin) using Tyr 6 peptide as substrate assessed as residual enzyme activity after every 10 secs measured for 10 mins by platform assay
[8] = target: T1, Tyrosine-protein kinase ABL1; experiment: Inhibition of wild type Abl1 kinase (unknown origin)
[9] = target: T2, Tyrosine-protein kinase ABL2 (Homo sapiens, UniProt P42684); experiment: Inhibition of Abl2 kinase (unknown origin) using Tyr 6 peptide as substrate assessed as residual enzyme activity after every 10 secs measured for 10 mins
[10] = target: T2, Tyrosine-protein kinase ABL2; experiment: Inhibition of Abl2 kinase (unknown origin) using Tyr 6 peptide as substrate assessed as residual enzyme activity after every 10 secs measured for 10 mins by platform assay
[11] = target: T1, Tyrosine-protein kinase ABL1; experiment: Inhibition of Abl1 kinase (unknown origin) using Tyr 6 peptide as substrate assessed as residual enzyme activity after every 10 secs measured for 10 mins
[12] = target: Mitogen-activated protein kinase 14 (Homo sapiens, UniProt Q16539); experiment: Inhibition of P38alpha (unknown origin); outline: as §2
[13] = Intrinsic clearance in human liver microsomes; assay type: ADME, Microsome; settings: read-out: CLH; outline: as §1

T2 sequence (P42684 whole entry): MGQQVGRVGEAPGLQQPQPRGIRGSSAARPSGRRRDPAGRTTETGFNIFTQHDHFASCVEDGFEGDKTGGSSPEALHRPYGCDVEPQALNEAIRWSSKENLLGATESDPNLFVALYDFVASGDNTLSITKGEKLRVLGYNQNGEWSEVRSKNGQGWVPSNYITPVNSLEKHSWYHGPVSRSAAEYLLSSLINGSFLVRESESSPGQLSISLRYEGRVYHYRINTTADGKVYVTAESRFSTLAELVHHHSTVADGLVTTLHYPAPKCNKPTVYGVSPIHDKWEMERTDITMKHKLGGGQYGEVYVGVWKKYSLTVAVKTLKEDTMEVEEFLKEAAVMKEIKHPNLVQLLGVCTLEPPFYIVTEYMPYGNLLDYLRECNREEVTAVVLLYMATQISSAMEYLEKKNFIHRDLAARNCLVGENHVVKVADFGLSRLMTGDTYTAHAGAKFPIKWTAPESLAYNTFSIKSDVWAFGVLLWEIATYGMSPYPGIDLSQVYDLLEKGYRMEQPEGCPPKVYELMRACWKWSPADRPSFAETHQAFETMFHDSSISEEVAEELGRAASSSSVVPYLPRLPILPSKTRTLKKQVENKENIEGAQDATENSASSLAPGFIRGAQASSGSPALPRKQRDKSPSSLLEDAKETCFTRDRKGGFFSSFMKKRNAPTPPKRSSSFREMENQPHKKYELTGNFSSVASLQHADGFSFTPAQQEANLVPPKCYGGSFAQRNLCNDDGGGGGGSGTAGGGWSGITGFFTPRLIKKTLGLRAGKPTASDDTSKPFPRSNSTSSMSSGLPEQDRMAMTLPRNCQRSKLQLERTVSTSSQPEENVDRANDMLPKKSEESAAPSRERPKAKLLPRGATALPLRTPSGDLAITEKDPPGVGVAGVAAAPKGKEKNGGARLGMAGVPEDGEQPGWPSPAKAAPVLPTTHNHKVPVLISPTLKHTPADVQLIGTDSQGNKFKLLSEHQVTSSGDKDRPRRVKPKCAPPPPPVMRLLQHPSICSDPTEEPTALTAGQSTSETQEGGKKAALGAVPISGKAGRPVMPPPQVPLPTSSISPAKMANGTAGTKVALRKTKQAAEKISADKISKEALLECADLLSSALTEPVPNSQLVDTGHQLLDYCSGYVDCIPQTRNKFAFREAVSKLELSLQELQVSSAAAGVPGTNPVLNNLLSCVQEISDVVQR
Mitogen-activated protein kinase 14, sequence (Q16539 whole entry): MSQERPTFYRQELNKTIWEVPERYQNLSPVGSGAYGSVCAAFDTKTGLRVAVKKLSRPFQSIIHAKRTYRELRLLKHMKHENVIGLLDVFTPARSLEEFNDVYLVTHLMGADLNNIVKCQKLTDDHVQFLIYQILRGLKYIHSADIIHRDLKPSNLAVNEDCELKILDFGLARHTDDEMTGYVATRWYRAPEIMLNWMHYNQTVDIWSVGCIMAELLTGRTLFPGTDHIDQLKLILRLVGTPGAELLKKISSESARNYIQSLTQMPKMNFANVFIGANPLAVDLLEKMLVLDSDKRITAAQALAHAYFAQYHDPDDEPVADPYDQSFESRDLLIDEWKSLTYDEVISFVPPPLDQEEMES

Papp [1]	IC50 [2]	IC50 [3]	IC50 [4]	IC50 [5]	IC50 [6]	IC50 [7]	IC50 [8]	IC50 [9]	IC50 [10]	IC50 [11]	IC50 [12]	microsomal CLint [13]	SMILES
0.1 ×10⁻⁶ cm/s	0.9 nM	0.7 nM	0.9 nM	1.6 nM	1.9 nM	2 nM	1.6 nM	15 nM	11 nM	12 nM	35 nM	76 µL/min/mg	CN1CCN(Cc2ccc(NC(=O)Nc3cc(C#Cc4cncc5nccn45)n(C)n3)cc2C(F)(F)F)CC1
26 ×10⁻⁶ cm/s	0.3 nM	0.3 nM	0.3 nM	0.5 nM	0.4 nM	0.2 nM	0.6 nM	1 nM	2 nM	1 nM	43 nM	90 µL/min/mg	Cc1ccc(C(=O)Nc2ccc(CN3CCN(C)CC3)c(C(F)(F)F)c2)cc1C#Cc1cncc2nccn12
0.2 ×10⁻⁶ cm/s	0.4 nM	0.3 nM	0.5 nM	1 nM	0.8 nM	0.4 nM	1 nM	10 nM	3 nM	7 nM	35 nM	51 µL/min/mg	CN1CCN(Cc2ccc(NC(=O)Nc3cc(C#Cc4cnc5cnccn45)n(C)n3)cc2C(F)(F)F)CC1
2 ×10⁻⁶ cm/s	0.4 nM	0.2 nM	0.4 nM	0.7 nM	0.4 nM	27 nM	1 nM	6 nM	47 nM	12 nM	24 nM	29 µL/min/mg	CN1CCN(Cc2ccc(NC(=O)Nc3cc(C#Cc4cnc5cccnn45)n(C)n3)cc2C(F)(F)F)CC1
